Among the data in ChEMBL document CHEMBL1132246, “Cross-linking and sequence-specific alkylation of DNA by aziridinylquinones. 3. Effects of alkyl substituents” (1999) are Cytotoxicity, Activity and Rate of reduction values, retold here.

Assay [1] deals with NCI-H596. The assay can be described thus: In vitro cytotoxicity against H596 cell line. The class given is functional, Homo sapiens. Summed up:
(§1)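 Continuous-exposure MTT assay at 600 cells/well. HT29 (colon) and H460 (large-cell lung) express high DTD; H596 (lung) and BE (colon) lack detectable DTD activity. Absorbance was read at 540 and 640 nm after 5 days, and growth inhibition was plotted against concentration. Triplicates at each concentration, on at least two occasions.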

The subject of assay [2] is Nucleic Acid. Description: Ability to produce interstrand cross-links in the plasmid DNA at 100 uM concentration. It is filed as functional. Summed up:
(§2)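 Stocks were 10 mM in DMSO. DNA was ethanol-precipitated, denatured in 30% DMSO at 90 °C for 2 min and run on 0.8% agarose gels at 40 V for 16 h. Cross-linked versus single-stranded DNA was read by autoradiography.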

For assay [3], the system named is NCI-H460. The assay can be described thus: In vitro cytotoxicity against H460 cell line. The class given is functional, Homo sapiens. The procedure, abridged: as §1
For assay [4], the system named is BE. The assay can be described thus: In vitro cytotoxicity against BE cell line. It is filed as functional, Homo sapiens. Summed up:
as §1

Assay [5] has as its target NAD(P)H dehydrogenase [quinone] 1 (Homo sapiens) (UniProt P15559). Description: Rate of reduction by human recombinant DTD. It is filed as functional. Summed up: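 Human recombinant DTD (specific activity 653 µmol/min/mg protein) with quinone at 50 µM in 50 mM Tris-HCl, pH 7.4. Reduction was followed through the coupled reduction of 70 µM cytochrome c.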
Assay [6] can be described thus: Rate of reduction by human BE cell extract. The class given is functional. The procedure, abridged:
(§3)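 Extract from 2 × 10⁷ BE cells in 2 mL PBS, sonicated and centrifuged to remove debris. Quinone at 100 µM in PBS with acetylated cytochrome c (100 µM) and NADPH (200 µM). Reduction was followed through cytochrome c reduction.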

Assay [7] deals with HT-29. Description: In vitro cytotoxicity against HT-29 cell line. It is filed as functional, Homo sapiens. Summed up: as §1
Assay [8] deals with Nucleic Acid. Description: Ability to produce interstrand cross-links in the plasmid DNA at 10 uM concentration. It is filed as functional. The procedure, abridged: as §2
Assay [9] deals with BE. The assay can be described thus: Rate of reduction by human BE cell extract; Not Detected. The class given is functional, cell-based. Summed up:
as §3

Sequence of NAD(P)H dehydrogenase [quinone] 1 (Homo sapiens) (P15559 whole entry): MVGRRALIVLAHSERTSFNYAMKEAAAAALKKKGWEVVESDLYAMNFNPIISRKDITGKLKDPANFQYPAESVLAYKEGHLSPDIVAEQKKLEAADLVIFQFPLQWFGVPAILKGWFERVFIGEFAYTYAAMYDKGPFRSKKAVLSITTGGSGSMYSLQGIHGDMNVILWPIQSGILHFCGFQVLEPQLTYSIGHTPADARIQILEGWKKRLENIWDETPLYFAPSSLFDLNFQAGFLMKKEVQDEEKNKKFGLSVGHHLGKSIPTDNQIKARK

In the case of `CC1=C(N2CC2)C(=O)C(C)=C(N2CC2)C1=O`, the Cytotoxicity in assay [1] was found to be 48.8 nM; in [3] it was 0.77 nM; in assay [4] it was 25.9 nM; in assay [7], 3.4 nM. Besides, the Activity in [2] is 100%; in assay [8], 79.8%. Moreover, the Rate of reduction in assay [5] stood at 21 µM/min/mg; in assay [6] it was 9.2 nM/min/mg.

`CCC1=C(N2CC2)C(=O)C(CC)=C(N2CC2)C1=O`: the Cytotoxicity in assay [1] was determined as 1160 nM; in [3], 4.1 nM; in [4] it was 290 nM; in [7], 21.8 nM. In addition, the Activity in assay [2] amounted to 100%; in [8], 60.9%. The Rate of reduction in [5] is 3 µM/min/mg; in assay [6], 2.3 nM/min/mg.

As for `CC(C)C1=C(N2CC2)C(=O)C(C(C)C)=C(N2CC2)C1=O`, the values for the Rate of reduction result in assay [9] and in assay [5] were “Not detected” and 0.22 µM/min/mg, respectively. In addition, the Cytotoxicity in assay [1] is on record as 2620 nM; in assay [3], 170 nM; in [4], 3130 nM; in assay [7], 2740 nM. In addition, the Activity in assay [2] and in assay [8] was 0% throughout.

Regarding `CCC1=C(N2CC2)C(=O)C(C)=C(N2CC2)C1=O`, the Cytotoxicity in [1] is reported as 98.5 nM; in [3], 1.6 nM; in assay [4], 84 nM; in assay [7], 3.9 nM. Moreover, the Activity in assay [2] came to 100%; in assay [8], 69%. Also, the Rate of reduction in assay [5] came out at 12.5 µM/min/mg; in assay [6] it was 4 nM/min/mg.

`CCCC1=C(N2CC2)C(=O)C(CCC)=C(N2CC2)C1=O`: the Cytotoxicity is given as 1290 nM in assay [1], 20.1 nM in [3], 590 nM in assay [4] and 58.2 nM in [7]. The figures for the Activity in [2] and in [8] were 95.6% and 16.4%, respectively. In addition, the values for the Rate of reduction in assay [5] and in [6] were 1 µM/min/mg and 1.7 nM/min/mg, respectively.

On to `CCCC1=C(N2CC2)C(=O)C(C)=C(N2CC2)C1=O`, for which the Cytotoxicity in assay [1] amounted to 228 nM; in assay [3] it was 3.3 nM; in [4], 67 nM; in assay [7] it was 5.5 nM. In addition, the Activity in assay [2] is 100%; in assay [8], 58.4%. Besides, the Rate of reduction worked out at 7.9 µM/min/mg in [5] and 3.4 nM/min/mg in [6].

`CC1=C(N2CC2)C(=O)C(C(C)C)=C(N2CC2)C1=O`: the Cytotoxicity is reported as 1230 nM in assay [1], 3.6 nM in [3], 1300 nM in assay [4] and 33 nM in [7]. In addition, the Activity was 87.8% in [2] and 28.1% in assay [8]. Besides, the Rate of reduction in [5] worked out at 2.7 µM/min/mg; in assay [6], 1.1 nM/min/mg.

As for `O=C1C=C(N2CC2)C(=O)C=C1N1CC1`, the Cytotoxicity was 12.9 nM in assay [1], 4.6 nM in assay [3], 10.2 nM in assay [4] and 5.1 nM in assay [7]. In addition, the Activity in [2] and in assay [8] was 100% in each case. Further, the Rate of reduction in assay [5] was 35.6 µM/min/mg; in assay [6] it was 25.3 nM/min/mg.
